The record followed here is ChEMBL document CHEMBL1136556, “Synthesis and SAR of alpha-acylaminoketone ligands for control of gene expression” (2003).

What all share (format): functional
The nature of assay [1]: Ratio of max level of gene expression of compound to max level of gene expression with compound 1d. A digest of the protocol:
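Dose-response assay in Z3 HEK-293 cells (Bombyx mori EcR, ecdysone response element–β-galactosidase reporter), 48 h ligand exposure, final DMSO 0.03%, bioluminescent read-out. Value is the compound's maximal reporter expression divided by the maximal expression given by the reference dibenzoylhydrazine ecdysone agonist.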

Assay [2] addresses T1, Ecdysone receptor (Bombyx mori) (UniProt P49881).
T1 sequence (whole entry): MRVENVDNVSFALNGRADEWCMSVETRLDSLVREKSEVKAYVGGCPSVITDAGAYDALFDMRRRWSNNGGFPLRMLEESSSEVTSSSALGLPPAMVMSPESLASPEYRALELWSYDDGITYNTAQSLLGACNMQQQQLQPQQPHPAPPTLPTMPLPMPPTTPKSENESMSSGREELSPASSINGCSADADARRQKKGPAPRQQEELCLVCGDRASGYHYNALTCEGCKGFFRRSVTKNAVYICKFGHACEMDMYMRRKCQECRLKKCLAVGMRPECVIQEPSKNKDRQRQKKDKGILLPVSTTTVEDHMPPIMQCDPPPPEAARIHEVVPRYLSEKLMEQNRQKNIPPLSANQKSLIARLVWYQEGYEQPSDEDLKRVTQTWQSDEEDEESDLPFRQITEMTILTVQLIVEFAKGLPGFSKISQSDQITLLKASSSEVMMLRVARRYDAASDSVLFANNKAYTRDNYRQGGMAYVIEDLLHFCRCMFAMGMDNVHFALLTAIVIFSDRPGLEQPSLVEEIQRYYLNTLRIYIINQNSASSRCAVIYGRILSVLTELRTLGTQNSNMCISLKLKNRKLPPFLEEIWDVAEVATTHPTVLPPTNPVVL
Briefly: Agonist activity against Bombyx mori ecdysone receptor. A digest of the protocol: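 HEK-293 clone Z3 stably expressing Bombyx mori EcR with a β-galactosidase reporter under an ecdysone response element. Cells seeded at 2.5 × 10⁴ cells mL⁻¹ and held 24 h at 37 °C, 5% CO₂. Ligands from 10 mM DMSO stocks were diluted 100-fold in medium (final DMSO 0.03%). Luminescence read at 48 h; dose-response value is the dose giving 50% of maximal transactivation.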

The test system of a further assay is HEK293. Briefly: Dose response transactivation assay result expressed as dose affording 50% of max transactivation. The settings on record: Homo sapiens, read-out: LC50. A digest of the protocol: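 HEK-293 clone Z3 engineered to express Bombyx mori EcR, with a β-galactosidase gene under an ecdysone response element. Cells seeded at 2.5 × 10⁴ cells mL⁻¹, grown 24 h at 37 °C in 5% CO₂, then dosed across a concentration series from 10 mM DMSO stocks. Final DMSO 0.03%. Bioluminescent β-gal readout at 48 h; value is dose giving 50% of maximum transactivation.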

Turning to `COc1cccc(C(=O)NC(C)(C(=O)c2ccc(C)cc2)C(C)C)c1C` (stereo unspecified), the Rel Max FI in assay [1] amounted to 0.05. In assay [2], this compound displayed a Fold induction of 31. Moreover, the EC50 (transactivation) with HEK293 is 20 µM.
In the same order, the values of `COc1cccc(C(=O)NC(C)(C(=O)c2ccccc2)C(C)C)c1C` (stereo unspecified) are 0.04, 71 and 33.3 µM.
`O=C(NC1(C(=O)c2ccccc2)CCCC1)c1ccccc1` registered a Fold induction in assay [2] of 2.
Same read-out and setting: with `CCC(CC)(NC(=O)c1cccc(OC)c1C)C(=O)c1ccc(OC)cc1` the figure was 4.
`COc1cccc(C(=O)NC2(C(=O)c3cccc(C)c3)CCCC2)c1C`: in assay [1], the Rel Max FI came to 0.46. Moreover, in assay [2], the Fold induction came to 291. Besides, the EC50 (transactivation) with HEK293 is 3.4 µM.
In the case of `COc1cccc(C(=O)NC(C)(C(=O)c2cccc(C)c2)C(C)C)c1C` (stereo unspecified), the Rel Max FI in assay [1] stood at 0.47. The Fold induction in assay [2] turned out to be 370. In addition, in the assay on HEK293, the EC50 (transactivation) was determined as 8.6 µM.
In the same order, the values of `CCC(CC)(NC(=O)c1cccc(OC)c1C)C(=O)c1ccccc1OC` are 0.29, 384 and 6.2 µM.
In turn, `COc1cccc(C(=O)NC2(C(=O)c3ccccc3C)CCCC2)c1C` came in with a Fold induction in assay [2] of 30.
`COc1cccc(C(=O)NC(C)(C(=O)c2ccc(F)c(C)c2)C(C)C)c1C` (stereo unspecified): in assay [1], the Rel Max FI came to 0.24.
Take `CCC(CC)(NC(=O)c1cccc(OC)c1C)C(=O)c1ccc(F)cc1`: in assay [1], the Rel Max FI was 0.04. Also, the Fold induction in assay [2] came out at 60. Further, the EC50 (transactivation) in the assay on HEK293 is 13.7 µM.
With `COc1cccc(C(=O)C(C)(NC(=O)c2cccc(OC)c2C)C(C)C)c1` (stereo unspecified), the Rel Max FI in assay [1] came to 0.12. In addition, the Fold induction in assay [2] was found to be 35. In the assay with HEK293, the EC50 (transactivation) was determined as 25.5 µM.
Take `COc1cccc(C(=O)NC2(C(=O)c3cc(C)cc(C)c3)CCCC2)c1C`: the Rel Max FI in assay [1] amounted to 0.85. For the same compound, the Fold induction in assay [2] came to 660. Moreover, in the assay on HEK293, the EC50 (transactivation) was 1.9 µM.
On to `CCC(CC)(NC(=O)c1cccc(OC)c1C)C(=O)c1ccc(F)c(C)c1`, for which the Rel Max FI in assay [1] is 0.07. In assay [2], this compound came in with a Fold induction of 223. In addition, the EC50 (transactivation) with HEK293 amounted to 10.4 µM.
`CCC(CC)(NC(=O)c1cccc(OC)c1C)C(=O)c1ccc(C)cc1` showed a Fold induction in assay [2] of 8.
Turning to `CCC(CC)(NC(=O)c1cccc(OC)c1C)C(=O)c1cccc(OC)c1`, the Rel Max FI in assay [1] came to 0.01. In addition, the Fold induction in assay [2] was 256. In addition, the EC50 (transactivation) with HEK293 worked out at 33.3 µM.
Take `COc1cccc(C(=O)C2(NC(=O)c3cccc(OC)c3C)CCCC2)c1`: the Rel Max FI in assay [1] worked out at 0.12.
`CCC(CC)(NC(=O)c1cccc(OC)c1C)C(=O)c1ccccc1` had a Fold induction in assay [2] of 11.
In turn, `Cc1ccccc1C(=O)NC1(C(=O)c2ccccc2)CCCC1` displayed a Fold induction in assay [2] of 2.
As to `COc1cccc(C(=O)NC2(C(=O)c3ccccc3)CCCC2)c1C`, the Rel Max FI in assay [1] was determined as 0.14. The same compound returned a Fold induction in assay [2] of 71. Further, in the assay with HEK293, the EC50 (transactivation) amounted to 2.7 µM.
In the same order, the values of `COc1cccc(C(=O)NC2(C(=O)c3ccc(F)cc3)CCCC2)c1C` are 0.14, 218 and 15 µM.
`COc1cccc(C(=O)NC2(C(=O)c3ccccc3)CCCC2)c1` gave a Fold induction in assay [2] of 2.
With `COc1cccc(C(=O)NC2(C(=O)c3ccc(C)cc3)CCCC2)c1C`, the Fold induction in assay [2] came to 21.
Still for that read-out and setting: with `CCc1ccc(C(=O)NC(C)(C)C(=O)c2ccccc2)cc1` the figure was 2.
For the compound `CC(C)(NC(=O)c1ccc2c(c1)OCO2)C(=O)c1ccccc1`, in assay [2], the Fold induction worked out at 1.
As for `CCC(CC)(NC(=O)c1cccc(OC)c1C)C(=O)c1ccccc1C`, the Fold induction in assay [2] was 5.
Regarding `COc1cccc(C(=O)NC(C)(C(=O)c2ccccc2C)C(C)C)c1C` (stereo unspecified), the Rel Max FI in assay [1] came out at 0.26. The same compound displayed a Fold induction in assay [2] of 452. The EC50 (transactivation) with HEK293 amounted to 18 µM.
Compound `COc1ccc(C(=O)C2(NC(=O)c3cccc(OC)c3C)CCCC2)cc1` registered a Fold induction in assay [2] of 5.
In the case of `COc1ccccc1C(=O)C1(NC(=O)c2cccc(OC)c2C)CCCC1`, the Rel Max FI in assay [1] was determined as 0.7. In addition, in assay [2], the Fold induction is 1200. For the same compound, the EC50 (transactivation) in the assay with HEK293 was found to be 5.2 µM.
The matching figures for `COc1ccccc1C(=O)C(C)(NC(=O)c1cccc(OC)c1C)C(C)C` (stereo unspecified): 0.2, 599 and 15 µM.
The matching figures for `COc1cccc(C(=O)NC(C)(C(=O)c2cc(C)cc(C)c2)C(C)C)c1C` (stereo unspecified): 0.75, 751 and 2.1 µM.
`O=C(NC1(C(=O)c2ccccc2)CCCC1)c1ccc2c(c1)OCO2` had a Fold induction in assay [2] of 1.
As to `CCC(CC)(NC(=O)c1cccc(OC)c1C)C(=O)c1cc(C)cc(C)c1`, the Rel Max FI in assay [1] is 0.6. The Fold induction in assay [2] was 1000. In the assay with HEK293, the EC50 (transactivation) is 4.5 µM.
`COc1cccc(C(=O)NC(C)(C)C(=O)c2ccccc2)c1` returned a Fold induction in assay [2] of 1.
The same measure, in the same setting: as for `COc1cccc(C(=O)NC(C)(C)C(=O)c2ccccc2)c1C`, the figure is 2; as for `Cc1ccccc1C(=O)NC(C)(C)C(=O)c1ccccc1`, 1.
In assay [2], `CC(C)(NC(=O)c1ccccc1)C(=O)c1ccccc1` registered a Fold induction of 1.
Consider `CCC(CC)(NC(=O)c1cccc(OC)c1C)C(=O)c1cccc(C)c1`, for which the Rel Max FI in assay [1] was found to be 0.25. In addition, the Fold induction in assay [2] was determined as 525. In addition, the EC50 (transactivation) in the assay with HEK293 was determined as 6.6 µM.
As for `COc1cccc(C(=O)NC2(C(=O)c3ccc(F)c(C)c3)CCCC2)c1C`, in assay [1], the Rel Max FI is 0.43. Further, the Fold induction in assay [2] was found to be 487. In the assay with HEK293, the EC50 (transactivation) amounted to 3.5 µM.
